# Compounds with a hit are over-represented: about 2.7% of the library has one in this group of screens.
# PAFAH1B2 inh: PAFAH1B2 enzyme inhibitors, primary screen, biochemical, fluorescence polarization, human; actives 1.2% (n = 340,000); Platelet-activating factor acetylhydrolase IB subunit alpha2 (Homo sapiens), P68402; recombinant PAFAH1B2, FP-rhodamine activity probe; inhibition, % at 3.39 µM;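 active = inhibition above the mean of all tested compounds plus 3 SD, cut at about 24% in these data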;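 also: 0% = enzyme with DMSO and 100% = wells lacking PAFAH1B2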
# RBBP9 inh: human RBBP9 inhibitors, primary screen, biochemical, fluorescence polarization, FP-Rh probe, HTS; actives 0.2% (n = 220,000); Serine hydrolase RBBP9 (Homo sapiens), O75884; recombinant RBBP9; inhibition, % at 7.94 µM;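 active = inhibition above the campaign mean of all tested compounds plus 3 SD, cut at about 14% in these data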;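 also: plate controls were DMSO wells with RBBP9 for no effect and wells lacking RBBP9 protein for full effect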
# Target sequence (O75884 whole entry, looked up): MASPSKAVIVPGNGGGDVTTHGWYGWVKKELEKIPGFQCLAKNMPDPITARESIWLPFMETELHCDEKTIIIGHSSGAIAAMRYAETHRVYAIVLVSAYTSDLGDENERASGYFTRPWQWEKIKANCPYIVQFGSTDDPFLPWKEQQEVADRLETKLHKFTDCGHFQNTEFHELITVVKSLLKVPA
#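 System: RBBP9 protein / Buffer or medium: Tris/NaCl buffer pH 8.0 with 0.1% Pluronic / Probe or stimulus: Serine-hydrolase probe FP-Rh, 375 nM pre-mixing / Dosing: 7.94 µM single dose, 0.794% DMSO / Times: enzyme-compound preincubation 30 min, then probe labeling 45 min, 25 °C / Technique: fluorescence polarization (mP), excitation 525 nm, emission 598 nm / Replication: singlicate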
# PAFAH2 FP inh: PAFAH2 enzyme inhibitors, primary screen, biochemical, fluorescence polarization, human; actives 0.99% (n = 340,000); Platelet-activating factor acetylhydrolase 2, cytoplasmic (Homo sapiens), Q99487; recombinant PAFAH2, FP-rhodamine activity probe; inhibition, % at 3.39 µM;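 active = inhibition above the mean over all tested compounds plus 3 SD, cut at about 30% in these data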;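 also: inhibitors block probe labeling of enzyme so polarization drops; 0% = enzyme with DMSO and 100% = wells lacking PAFAH2 protein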
# pPAFAH FP inh: pPAFAH enzyme inhibitors, primary screen, biochemical, fluorescence polarization, human; inhibition, % at 3.39 µM; actives 1.5% (n = 330,000); Platelet-activating factor acetylhydrolase (Homo sapiens), Q13093; recombinant pPAFAH, FP-rhodamine probe fluorescence polarization;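 active = inhibition above the mean inhibition across the screen plus 3 SD, cut at about 25% in these data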;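 also: inhibitors block binding of the rhodamine activity-based probe so polarization drops; 0% = enzyme with DMSO and 100% = wells lacking pPAFAH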
# Target sequence (Q13093 whole entry, looked up): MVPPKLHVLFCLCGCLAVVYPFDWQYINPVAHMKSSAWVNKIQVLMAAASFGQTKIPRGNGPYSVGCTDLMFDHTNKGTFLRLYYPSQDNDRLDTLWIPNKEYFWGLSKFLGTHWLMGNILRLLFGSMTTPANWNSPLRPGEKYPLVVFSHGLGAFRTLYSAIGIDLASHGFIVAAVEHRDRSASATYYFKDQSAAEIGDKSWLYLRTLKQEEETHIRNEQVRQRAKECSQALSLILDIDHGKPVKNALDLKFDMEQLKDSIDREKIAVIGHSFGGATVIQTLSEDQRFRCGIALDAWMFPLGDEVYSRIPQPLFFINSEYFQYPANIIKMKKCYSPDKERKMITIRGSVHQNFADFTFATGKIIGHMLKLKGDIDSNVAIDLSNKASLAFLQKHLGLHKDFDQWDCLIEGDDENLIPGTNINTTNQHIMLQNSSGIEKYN
# PAFAH1B3 FP inh: PAFAH1B3 enzyme inhibitors, primary screen, biochemical, fluorescence polarization, human | Platelet-activating factor acetylhydrolase IB subunit alpha1 (Homo sapiens), Q15102 | recombinant PAFAH1B3, FP-rhodamine probe | inhibition, % at 3.39 µM | actives 0.28% (n = 340,000) | AID 492972, 2010;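 active = inhibition above the screen-wide average of all tested compounds plus 3 SD, cut at about 25% in these data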;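 also: 0% = enzyme with DMSO only and 100% = wells lacking PAFAH1B3 protein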
# Starred values were filed as active, the others as inactive; . = not tested or not shown.
SMILES,PAFAH1B2 inh,RBBP9 inh,PAFAH2 FP inh,pPAFAH FP inh,PAFAH1B3 FP inh
O=C1Nc2ccc(F)cc2C12Nc1ccccc1-c1nnc(SCc3ccccc3)nc1O2 (stereo unspecified),14,3,17,13,0
O=C(/C=C/c1ccco1)OCc1nnc(-c2ccc(Cl)cc2)o1,1,-9,67*,28*,8
CC(=O)N1CCN(c2ccc(NC(=O)c3cc4ccccc4o3)cc2)CC1,3,.,-4,26*,1
COc1ccc(C2=CC3=C(Br)C(=O)C(C)(O)C(=O)C3=CO2)cc1 (stereo unspecified),8,.,8,15,13
CCn1cc(/C=C(\NC(=O)c2ccccc2F)C(=O)NCCCn2ccnc2)c2ccccc21,0,.,3,4,2
Cc1ccc(-c2cnc(C3CC3)o2)cc1S(=O)(=O)Nc1ccccc1,-4,.,12,31*,1
O=S(=O)(O)c1ccc(N=Nc2ccccc2)cc1,4,-9,5,0,0
O=C1C=C(c2ccoc2)N2CCC[C@H]2C1,3,.,12,2,23
Cn1c(N)c(C(=O)COC(=O)COc2cc(Cl)c(Cl)cc2Cl)c(=O)n(C)c1=O,1,.,-1,2,9
COc1ccc(CNC(=O)C(C)OC(=O)c2cccs2)cc1 (stereo unspecified),3,.,1,5,12
Cc1ccc(C(=O)OC(C)C(=O)NC2CCCCC2C)cc1S(=O)(=O)N1CCCCC1 (stereo unspecified),4,.,-6,9,5
Cc1ccccc1S(=O)(=O)Cc1ccc(C(=O)NCc2ccco2)o1,6,.,1,9,2
COC(CN(C)C(=O)C1CCC(CNS(=O)(=O)c2ccc(C)cc2)CC1)OC (stereo unspecified),6,.,-1,25*,-1
Cc1cc(C(=O)CSc2cccc[n+]2[O-])c(C)n1-c1ccc(OC(F)F)cc1,2,-4,5,31*,5
O=C(NNC(=O)C12CC3CC(CC(C3)C1)C2)c1ccncc1,9,.,-11,0,9
CCCC(=O)Nn1cnc2c(c1=O)C1(CCCC1)Cc1ccccc1-2,9,5,2,10,11
COc1ccc(C(=O)N2CCCCC2)cc1S(=O)(=O)Nc1ccccc1,1,-5,2,33*,9
O=C(CCCc1ccccc1)Nc1cccc(C(=O)O)c1,25*,0,7,-2,8
O=C1Nc2ccc(F)cc2C12Nc1ccccc1-c1nnc(SCc3ccccc3Cl)nc1O2 (stereo unspecified),25*,8,24,2,9
CN(C)C(C)(C)/C=C/C(O)(c1ccccc1)c1ccccc1,3,-4,-2,-3,5
COc1ccccc1CN1CCC(n2nccc2NC(=O)CCOc2ccccc2)CC1,-1,.,-3,0,4
CCOC(=O)N1CCN(C(=O)c2cccc(S(=O)(=O)Nc3ccc(Br)cc3)c2)CC1,-2,.,1,32*,1
CCOc1ccc(/C=C/C2=Cc3c(sc(NC(=O)CSc4n[nH]c(N)n4)c3C#N)C(C)(C)C2)cc1,-5,-8,-8,10,-10
N#Cc1c(CSCC(=O)O)cc(=O)n2c1[nH]c1ccccc12,2,-7,3,27*,7
Cc1cc(/C=C2\SC(=S)NC2=O)c(C)n1C1CC1,3,14,12,32*,9
SMILES,PAFAH1B2 inh,RBBP9 inh,PAFAH2 FP inh,pPAFAH FP inh,PAFAH1B3 FP inh
CCOC(=O)c1nn(-c2ccccc2)c(=O)c2c(N)scc12,5,8,9,1,14
COc1ccc(-c2ccc(CCC(=O)O)n2Cc2ccco2)cc1,3,-9,8,28*,3
CCn1c2ccccc2c2cc(NC(=O)c3ccc(=O)oc3)ccc21,.,-3,.,33*,.
COc1ncnc(OC)c1NC(=O)c1ccc(F)cc1,1,-9,4,-2,1
Cc1ccc(-n2c(CCC(=O)O)ccc2-c2cccs2)cc1C,6,-2,10,29*,8
CC(C)(C)c1cc(=O)[nH]c(SCc2ccccc2)n1,21,-8,14,31*,1
Cc1ccc(NC(=O)O/N=C/c2ccc(Br)cc2)cc1,58*,.,-3,8,4
CCCNC(=O)COC(=O)c1ccc(-c2ccccc2)cc1,-1,2,60*,25*,-1
Cc1ccc(CC(=O)OCC(=O)NC2CCCC(C)C2C)cc1C (stereo unspecified),4,-6,39*,29*,10
O=C(Nc1cccc(S(=O)(=O)N2CCOCC2)c1)C1CCN(S(=O)(=O)c2ccccc2)CC1,0,.,2,2,-5
COc1ccc(/C=N/NC(=O)CCc2c(C)n[nH]c2C)cc1O,4,-4,-3,-2,-1
CCC(Oc1ccccc1)C(=O)Nc1nnc(S(=O)(=O)Nc2ccccc2)s1 (stereo unspecified),8,.,1,33*,0
Cc1cccc(NC(=S)NCCSc2ccc(Cl)cc2)c1,28*,-4,3,4,-4
O=S1(=O)CCOC[C@H](CC2CCCCC2)N1Cc1ccc(Cl)cc1,29*,.,-1,-2,-1
CC(=O)c1c2c3c(c(Br)ccc3n(C)c1=O)C(=O)c1ccccc1-2,3,.,-4,29*,14
COc1ccc(CCNC(=O)CSc2nnc(Cc3cccn3C)n2C)cc1OC,4,0,-3,0,4
COc1ccc(S(=O)(=O)N2CCN(CC(=O)c3ccc(O)c(O)c3)CC2)cc1,2,.,12,13,9
COc1ccc(/C(N)=N/OC(=O)CSc2ccccc2)cc1,29*,1,8,5,9
CC(=O)Nc1ccc(C(=O)OCc2ccc(F)cc2Cl)cc1,-1,-8,19,5,-5
O=C(CSc1ccc(F)cc1)Nc1ccc(Br)cc1,8,-6,3,-1,-2
Cc1cc(C)cc(N=Cc2ccc([N+](=O)[O-])s2)c1,5,-8,15,4,21
CC(C(=O)Nc1ccc(O)cc1C(=O)O)N1C(=O)/C(=C\c2cccs2)SC1=S (stereo unspecified),8,.,22,28*,8
Cc1ccc(CNC(=O)CSc2nc3ccsc3c(=O)n2Cc2ccc(C(=O)O)cc2)cc1,-4,-2,5,2,5
CCCCCCCCCCNC(=O)CCn1[nH]c(=O)c2ccccc2c1=O,61*,1,22,30*,8
C[C@H]1CCC[C@]2(C)C[C@H]3OC(=O)C(CN4CCCCCC4)[C@H]3C=C12 (stereo partly specified),30*,.,19,7,2
Cc1ccc(S(=O)(=O)NCCC(=O)NCCCSc2ccccc2)cc1,1,.,-2,4,-2
CC(Sc1ccc(Cl)cc1)C(=O)NNC(=O)c1ccccc1O (stereo unspecified),28*,.,25,10,2

# Screens as filed in PubChem.
